These results are taken from ChEMBL document CHEMBL2375262, “Thiazolidin-4-one and thiazinan-4-one derivatives analogous to rosiglitazone as potential antihyperglycemic and antidyslipidemic agents” (2013).

What all share (type): functional
The test system of experiment [1] is L6. Nature of the experiment: Antihyperglycemic activity in rat L6 cells assessed as increase in 2-deoxy-[3H]-D-glucose uptake at 10 uM after 18 hrs by liquid scintillation counting analysis relative to control. An outline of the steps:
(§1)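 L6 myoblasts were differentiated to myotubes in DMEM with 2% FBS, then treated for 18 h. After washes, cells took up 3 µCi 2-deoxy-[3H]D-glucose plus 20 µM unlabelled 2-deoxyglucose in HEPES-buffered saline for 15 min. Cells were lysed in 0.1 N NaOH and counted by scintillation; results are % increase over control.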

Experiment [2] has as its system Mus musculus. Nature of the experiment: Antihyperglycemic activity in db/db mouse assessed as reduction of blood glucose level at 30 mg/kg, po qd measured daily for 15 days relative to vehicle-treated control. The arrangement: scale not given: the % may be the effect or the level left. Summed up:
(§2)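 Male db/db mice, 10-12 weeks, >40 g, with blood glucose 180-300 mg/dl; six per group. Dosed orally once daily in 1% gum acacia on days 1-15, with vehicle controls. Blood glucose was read daily. OGTT on days 10 and 15 after an overnight fast: glucose at -30, 0, 30, 60, 90 and 120 min around an oral 3.0 g/kg glucose load. Activity was taken from AUC versus control; Dunnett's test.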

In experiment [3] the test system is Mus musculus. Nature of the experiment: Antidyslipidemic activity in db/db mouse assessed as increase in plasma HDL-cholesterol level at 30 mg/kg, po qd administered 15 days […] relative to vehicle-treated control.
The test system of experiment [4] is Mus musculus. Put plainly: Antihyperglycemic activity in db/db mouse assessed as inhibition of post prandial blood glucose level at 30 mg/kg, po qd administered 15 days by OGTT relative to vehicle-treated control. The conditions noted are these: 360 h. An outline of the steps:
as §2

Experiment [5] relates to Mus musculus. Put plainly: Insulin resistance reversal activity in db/db mouse assessed as decrease in plasma insulin level at 30 mg/kg, po qd administered 15 days measured on day 16 by ELISA relative to vehicle-treated control. The arrangement: scale not given: the % may be the effect or the level left. An outline of the steps:
(§3)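 db/db males, 10-12 weeks, >40 g, baseline glucose 180-300 mg/dl, n=6 per group. Oral suspension in 1% gum acacia given once daily for days 1-15; vehicle controls. At study end, retro-orbital plasma insulin was measured by ELISA. Groups were compared by Dunnett's test.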

The test system of experiment [6] is Mus musculus. Nature of the experiment: Antihyperglycemic activity in db/db mouse assessed as inhibition of post prandial blood glucose level at 30 mg/kg, po qd administered 15 days measured on day 10 by OGTT relative to vehicle-treated control. An outline of the steps: as §2
For experiment [7], the system named is Mus musculus. Put plainly: Antidyslipidemic activity in db/db mouse assessed as decrease in plasma triglycerides level at 30 mg/kg, po qd administered 15 days measured on day 16 by ELISA relative to vehicle-treated control. The arrangement: scale not given: the % may be the effect or the level left. Particulars: in the assay text read “by colorimetric assay” for “by ELISA”. Summed up: (§4)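 Male db/db mice, 10-12 weeks old, over 40 g. After a 3-day vehicle run-in, animals with blood glucose 180-300 mg/dl were placed in groups of six and gavaged once daily on days 1-15 with a suspension in 1% gum acacia. Controls received vehicle. Terminal retro-orbital plasma was assayed for triglycerides, total and HDL-cholesterol with colorimetric kits. Dunnett's test was used.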

Experiment [8] deals with Mus musculus. Nature of the experiment: Antidyslipidemic activity in db/db mouse assessed as decrease in plasma total cholesterol level at 30 mg/kg, po qd administered 15 days measured on day 16 […] relative to vehicle-treated control. The arrangement: scale not given: the % may be the effect or the level left. An outline of the steps:
as §4

Experiment [9] deals with L6. Nature of the experiment: Antihyperglycemic activity in rat L6 cells assessed as increase in 2-deoxy-[3H]-D-glucose uptake at 50 uM after 18 hrs by liquid scintillation counting analysis relative to control. Summed up: as §1
For the next experiment, the system named is 3T3-L1. Nature of the experiment: Induction of adipogenesis in mouse 3T3L1 cells assessed as accumulation of lipid droplets at 10 uM measured on day 9 by Oil Red O staining method relative to control. Summed up:
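3T3-L1 preadipocytes, 2 days post-confluence, were induced with 0.5 mM IBMX, 0.25 µM dexamethasone and insulin in DMEM/10% FBS with compound present. After 3 days, medium changed to insulin alone, then to DMEM/10% FBS. On day 9, lipid droplets were stained with 0.36% Oil Red O in 60% isopropanol for 30 min and examined by microscope.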

For experiment [10], the system named is Mus musculus. Put plainly: Antidyslipidemic activity in db/db mouse assessed as decrease in plasma triglycerides level at 100 mg/kg, po qd administered 15 days […] relative to vehicle-treated control. Details: scale not given: the % may be the effect or the level left.
For experiment [11], the system named is Mus musculus. Put plainly: Antihyperglycemic activity in db/db mouse assessed as inhibition of post prandial blood glucose level at 100 mg/kg, po qd administered 15 days by OGTT relative to vehicle-treated control. Particulars: 360 h. Summed up: as §2
In experiment [12] the test system is Mus musculus. Nature of the experiment: Insulin resistance reversal activity in db/db mouse assessed as decrease in plasma insulin level at 100 mg/kg, po qd administered 15 days measured on day 16 by ELISA relative to vehicle-treated control. The arrangement: scale not given: the % may be the effect or the level left. An outline of the steps:
as §3

For experiment [13], the system named is Mus musculus. Nature of the experiment: Antidyslipidemic activity in db/db mouse assessed as increase in plasma HDL-cholesterol level at 100 mg/kg, po qd administered 15 days […] relative to vehicle-treated control.
Experiment [14] relates to Mus musculus. Nature of the experiment: Antihyperglycemic activity in db/db mouse assessed as reduction of blood glucose level at 100 mg/kg, po qd measured daily for 15 days relative to vehicle-treated control. Details: scale not given: the % may be the effect or the level left. Summed up:
as §2

Experiment [15] deals with Mus musculus. Nature of the experiment: Antidyslipidemic activity in db/db mouse assessed as decrease in plasma total cholesterol level at 100 mg/kg, po qd administered 15 days […] relative to vehicle-treated control. The arrangement: scale not given: the % may be the effect or the level left.
The subject of experiment [16] is Mus musculus. Put plainly: Antihyperglycemic activity in db/db mouse assessed as inhibition of post prandial blood glucose level at 100 mg/kg, po qd administered 15 days measured on day 10 by OGTT relative to vehicle-treated control. Summed up:
as §2

As to `CN(CCOc1ccc(C2NC(=O)CCS2)cc1)c1ccccn1` (configuration not stated), the Activity was 53.5% in the experiment on L6 [1]; 30.4% in the experiment on Mus musculus [2]; 1.46% in the experiment on Mus musculus [3]; 28.8% in the experiment with Mus musculus [5]; 13.2% in the experiment with Mus musculus [7]; 15.1% with Mus musculus [8]. Also, the results for the inhibition in vivo at 30 mg/kg in the experiment with Mus musculus [4] and with Mus musculus [6] were -44.9% and -40.8%, respectively.
In the case of `CN(CCOc1ccc(CC2SC(=O)NC2=O)cc1)c1ccccn1` (configuration not stated) [ROSIGLITAZONE], the Activity with Mus musculus [2] worked out at 53.7%; with L6 [9], 61.6%; in the experiment with 3T3-L1 it was 24%; in the experiment on Mus musculus [5], 44.8%; in the experiment with Mus musculus [7], 32.5%; in the experiment on Mus musculus [8], 26.4%. Further, the inhibition in vivo at 30 mg/kg was -40.7% with Mus musculus [4] and -33.3% in the experiment with Mus musculus [6].
Regarding `CC(C)N1C(=O)CCSC1c1ccc(OCCN(C)c2ccccn2)cc1` (configuration not stated), in the experiment on L6 [1], the Activity came out at 14.8%.
Take `CN(C)C(=N)NC(=N)N` [METFORMIN]: the Activity in the experiment with Mus musculus [10] is recorded as 12.1%; in the experiment with Mus musculus [12] it was 37%; with Mus musculus [13], 6.8%; with Mus musculus [14], 23.7%; in the experiment with Mus musculus [15] it was 14.6%. In addition, the values for the inhibition in vivo at 100 mg/kg in the experiment with Mus musculus [11] and in the experiment on Mus musculus [16] were 29.7% and 29.1%, respectively.
Turning to `CN(CCOc1ccc(C2NC(=O)CS2)cc1)c1ccccn1` (configuration not stated), the Activity in the experiment on L6 [1] is reported as 51.9%; with Mus musculus [2], 18.5%; in the experiment on 3T3-L1, 5.53%; with Mus musculus [5] it was 27.4%; with Mus musculus [7], 14%; with Mus musculus [8], 19.3%. Also, the results for the inhibition in vivo at 30 mg/kg with Mus musculus [4] and with Mus musculus [6] were -36.6% and -25.9%, respectively.
In the case of `CN(CCOc1ccc(C2SCCC(=O)N2Cc2ccccc2)cc1)c1ccccn1` (configuration not stated), the Activity with L6 [1] is reported as 33%; in the experiment with Mus musculus [2], 19.1%; in the experiment on Mus musculus [3] it was 6.47%; in the experiment on Mus musculus [5], 21.5%; with Mus musculus [7], 25.6%; in the experiment with Mus musculus [8], 9.88%. Further, the figures for the inhibition in vivo at 30 mg/kg with Mus musculus [4] and in the experiment with Mus musculus [6] were -42.6% and -29.4%, respectively.
Turning to `CCCCN1C(=O)C[S+]([O-])C1c1ccc(OCCN(C)c2ccccn2)cc1` (configuration not stated), the Activity came out at 25.9% in the experiment with Mus musculus [2]; 39.6% in the experiment on Mus musculus [3]; 24.6% in the experiment with Mus musculus [5]; 19.2% in the experiment on Mus musculus [7]; 10.8% with Mus musculus [8]. Further, the inhibition in vivo at 30 mg/kg in the experiment with Mus musculus [4] was -27.2%; in the experiment with Mus musculus [6], -12.9%.
For `CCCCN1C(=O)CSC1c1ccc(OCCN(C)c2ccccn2)cc1` (configuration not stated), the Activity in the experiment on Mus musculus [2] worked out at 22.1%; with Mus musculus [3] it was 10.1%; with Mus musculus [5] it was 17.6%; with Mus musculus [7], 31.8%; in the experiment with Mus musculus [8] it was 4.8%. For the same compound, the inhibition in vivo at 30 mg/kg in the experiment with Mus musculus [4] is -25.4%; in the experiment with Mus musculus [6] it was -20.2%.
For `CCCCN1C(=O)CS(=O)(=O)C1c1ccc(OCCN(C)c2ccccn2)cc1` (configuration not stated), the Activity in the experiment with L6 [1] was found to be 51.3%; in the experiment with Mus musculus [2], 30.2%; in the experiment with Mus musculus [3] it was 25.7%; in the experiment on Mus musculus [5], 28.8%; in the experiment on Mus musculus [7], 14.7%; with Mus musculus [8], 7.2%.
Consider `CN(CCOc1ccc(C2SCC(=O)N2C2CC2)cc1)c1ccccn1` (configuration not stated), for which the Activity came out at 67.2% in the experiment with L6 [1]; 25.6% in the experiment with Mus musculus [2]; 8.8% in the experiment on Mus musculus [3]; 3.87% with 3T3-L1; 31.8% with Mus musculus [5]; 15.6% in the experiment with Mus musculus [7]. In addition, in the experiment on Mus musculus [8], the Activity is reported as 12.6%. The inhibition in vivo at 30 mg/kg in the experiment with Mus musculus [4] is -40.9%; in the experiment with Mus musculus [6], -26.6%.
`CCCCN1C(=O)CCSC1c1ccc(OCCN(C)c2ccccn2)cc1` (configuration not stated): the Activity with L6 [1] was 35.4%.
On to `CN(CCOc1ccc(C2SCC(=O)N2Cc2ccccc2)cc1)c1ccccn1` (configuration not stated), for which the Activity with Mus musculus [2] is listed as 15.4%; with Mus musculus [3], 22.2%; in the experiment with Mus musculus [5] it was 22.4%; in the experiment on Mus musculus [7], 9.83%; in the experiment on Mus musculus [8], 10.2%. Moreover, the inhibition in vivo at 30 mg/kg is -16.4% in the experiment with Mus musculus [4] and -4.3% with Mus musculus [6].
For the compound `CN(CCOc1ccc(C2SCCC(=O)N2C2CC2)cc1)c1ccccn1` (configuration not stated), the Activity in the experiment on L6 [1] is 69.5%; in the experiment on Mus musculus [2], 22.4%; with Mus musculus [3], 3.38%; with Mus musculus [5], 26.6%; in the experiment with Mus musculus [7], 29.9%; in the experiment with Mus musculus [8], 29.5%. Also, the inhibition in vivo at 30 mg/kg is -27.9% with Mus musculus [4] and -20.4% in the experiment on Mus musculus [6].
Consider `CN(CCOc1ccc(C2N(Cc3ccccc3)C(=O)C[S+]2[O-])cc1)c1ccccn1` (configuration not stated), for which the Activity is 45.5% in the experiment with L6 [1]; 22.1% with Mus musculus [2]; 20% in the experiment on Mus musculus [3]; 20.4% in the experiment on Mus musculus [5]; 18.4% in the experiment with Mus musculus [7]. For the same compound, the figures for the inhibition in vivo at 30 mg/kg with Mus musculus [4] and in the experiment with Mus musculus [6] were -20.2% and -6.4%, respectively.
